{"source": "paper PMC3381860", "about": "(Chemmedchem, 2011)", "key": {"[1]": {"system": "P. falciparum HB3 (chloroquine-sensitive)", "experiment": "P. falciparum HB3 antiplasmodial activity", "format": "cell-based, Plasmodium falciparum", "conditions": "read-out: Antiplasmodial activity IC50 HB3"}, "[2]": {"system": "Vero", "experiment": "Cytotoxicity against uninfected Vero cells", "format": "cell-based", "conditions": "for IC50: read-out: Cytotoxicity IC50 Vero, uninfected Vero cells"}, "[3]": {"system": "P. falciparum (3D7)", "experiment": "P. falciparum 3D7 proliferation", "format": "cell-based, Plasmodium falciparum"}, "[4]": {"system": "J774", "experiment": "Cytotoxicity against uninfected J774 cells", "format": "cell-based", "conditions": "read-out: Cytotoxicity IC50 J774"}, "[5]": {"system": "P. falciparum Dd2 (chloroquine-resistant)", "experiment": "P. falciparum Dd2 antiplasmodial activity", "format": "cell-based, Plasmodium falciparum", "conditions": "read-out: Antiplasmodial activity IC50 Dd2"}, "[6]": {"experiment": "Spectrophotometric titration of Fe", "format": "binding", "how_it_was_run": "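Heme (Fe(III)PPIX) titrated with test compound from 1:1 to 16:1 mol equiv compound:heme at 23 °C in 40 % DMSO, 20 mM HEPES, pH 7.4. Soret-band and Q-band absorbance recorded after each addition. Spectra corrected for dilution by subtracting a reference cell.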"}, "[7]": {"system": "HepG2", "experiment": "Cytotoxicity against uninfected HepG2 cells", "format": "cell-based", "conditions": "read-out: Cytotoxicity IC50 HepG2"}, "[8]": {"system": "heme crystallization", "experiment": "Parasite-free colorimetric heme crystallization inhibition", "format": "biochemical", "conditions": "molar equivalents of compound to heme"}, "[9]": {"system": "P. falciparum HB3 (chloroquine-sensitive)", "conditions": "read-out: Antiplasmodial activity IC50 HB3, ref Hawley et al. [30]; cited from earlier work"}, "[10]": {"system": "P. falciparum (3D7)", "conditions": "read-out: Antiplasmodial activity IC50 3D7, ref Hawley et al. [30]; cited from earlier work"}, "[11]": {"conditions": "read-out: Antiplasmodial activity IC50 3D7, 3D7, chloroquine-sensitive"}, "[12]": {"conditions": "read-out: P. falciparum (3D7) IC50, 3D7 strain"}}, "note": "Values joined by “and” are separate entries in the source; they are usually repeats but may differ in a detail not shown here. Identical values can stand only once. Like-named read-outs stand apart in the source and are kept apart here."}
{"compound": "18-acetylbromophycolide A [Compound 7]", "values": [{"measurement": "IC50", "setting": "[1]", "result": "431 ± 25", "unit": "nM"}, {"measurement": "IC50", "setting": "[2]", "result": 74000, "unit": "nM"}, {"measurement": "fold increase in activity for P. falciparum parasites over mammalian (Vero) cells", "setting": "[2]; selectivity P. falciparum vs Vero", "result": 300, "unit": "fold"}, {"measurement": "IC50", "setting": "[3]; [11]", "result": "241 ± 52", "unit": "nM"}, {"measurement": "IC50", "setting": "[3]; [12]", "result": 240, "unit": "nM"}, {"measurement": "IC50", "setting": "[4]", "result": 24700, "unit": "nM"}, {"measurement": "IC50", "setting": "[5]", "result": "304 ± 8.4", "unit": "nM"}, {"measurement": "decrease in Soret band (λ 402 nm) absorbance of Fe^IIIPPIX upon titration", "setting": "[6]; 40 % DMSO, 20 mM HEPES, pH 7.4", "result": 25, "unit": "%"}, {"measurement": "IC50", "setting": "[7]", "result": 38500, "unit": "nM"}, {"measurement": "Heme crystallization IC50", "setting": "[8]", "result": "2.0 mol equiv and 2.0 ± 0.15 mol equiv"}]}
{"compound": "CCN(CC)Cc1cc(Nc2ccnc3cc(Cl)ccc23)ccc1O", "note": "[AMQ, amodiaquine, reference compound]", "values": [{"measurement": "IC50", "setting": "[9]", "result": 8.5, "unit": "nM"}, {"measurement": "Heme crystallization IC50", "setting": "[8]", "result": "1.2 ± 0.19", "unit": "mol equiv"}, {"measurement": "Heme crystallization IC50", "setting": "[8]; listed as amodiaquine", "result": 1.2, "unit": "mol equiv"}, {"measurement": "IC50", "setting": "[10]", "result": 7.8, "unit": "nM"}]}
{"compound": "CC1=C2Cc3cc(ccc3O)C(=O)O[C@H](C(C)(C)Br)CC[C@](C)(O)[C@H](Br)CC[C@]2(C)[C@@H](Br)CC1", "note": "[Compound 1, bromophycolide A]", "values": [{"measurement": "IC50", "setting": "[1]", "result": "493 ± 44", "unit": "nM"}, {"measurement": "IC50", "setting": "[2]", "result": 34600, "unit": "nM"}, {"measurement": "IC50", "setting": "[3]; [11]", "result": "499 ± 51", "unit": "nM"}, {"measurement": "IC50", "setting": "[3]; [12]", "result": 500, "unit": "nM"}, {"measurement": "IC50", "setting": "[4]", "result": 19000, "unit": "nM"}, {"measurement": "IC50", "setting": "[5]", "result": "377 ± 92", "unit": "nM"}, {"measurement": "association constant log K of Fe^IIIPPIX–compound complex", "setting": "[6]; 1:1 complexation model, 40 % DMSO, 20 mM HEPES, pH 7.4", "result": "4.52 ± 0.18"}, {"measurement": "decrease in Soret band (λ 402 nm) absorbance of Fe^IIIPPIX upon titration", "setting": "[6]; 40 % DMSO, 20 mM HEPES, pH 7.4", "result": 45, "unit": "%"}, {"measurement": "binding concentration at half-maximum", "setting": "[6]; spectrophotometric titration experiment", "result": 25, "unit": "µM"}, {"measurement": "IC50", "setting": "[7]", "result": 21300, "unit": "nM"}, {"measurement": "Heme crystallization IC50", "setting": "[8]", "result": "2.5 mol equiv and 2.5 ± 0.13 mol equiv"}]}
{"compound": "CC1=C2Cc3cc(ccc3O)C(=O)O[C@H](C(C)(C)O)CC[C@](C)(O)[C@H](Br)CC[C@]2(C)[C@@H](Br)CC1", "note": "[Compound 2, bromophycolide C]", "values": [{"measurement": "IC50", "setting": "[3]; [12]", "result": 56000, "unit": "nM"}]}
{"compound": "C=C(C)[C@@H]1CC[C@](C)(O)[C@H](Br)CC[C@@]2(C)[C@H](Cc3cc(ccc3O)C(=O)O1)C(=C)CC[C@@H]2Br", "note": "[Compound 4, bromophycolide E]", "values": [{"measurement": "IC50", "setting": "[3]; [12]", "result": 820, "unit": "nM"}]}
{"compound": "C=C(C)[C@@H]1CCC(C)(O)[C@H](Br)CC[C@@]2(C)C(=C(C)CC[C@@H]2Br)Cc2cc(ccc2O)C(=O)O1", "note": "(stereo partly shown) [Compound 5, bromophycolide M]", "values": [{"measurement": "IC50", "setting": "[3]; [12]", "result": 550, "unit": "nM"}]}
{"compound": "bromophycolide D [Compound 3]", "values": [{"measurement": "IC50", "setting": "[3]; [12]", "result": 350, "unit": "nM"}]}
{"compound": "debromophycolide A [Compound 6]", "values": [{"measurement": "P. falciparum (3D7) IC50", "setting": "[3]; 3D7 strain", "result": "completely inactive"}, {"measurement": "IC50", "setting": "[3]; [12]", "result": "> 100000", "unit": "nM"}]}
